CDK5 inh: inhibitors of human CDK5/p35 kinase; Q00535+Q15078; AID 488839; inhibition, % at 10 µM; 330,000 compounds, 0.01% hits; Recombinant CDK5/p35, ADP-Glo luminescence, 60 min;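 active = highest replicate inhibition of at least 50% and at least 75% of replicates reaching 50%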;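 also: plate controls were DMSO neutral control for no effect and GW8510 at 10 µM for full effect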
S100A4 MyoIIA: S100A4-myosin IIA interaction inhibition; S100A4/TAMRA-MyoIIA peptide fluorescence polarization; inhibition, % at 10.7 µM; 360,000 compounds, 0.14% hits;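 active = mean inhibition of at least 70% across replicates, with every replicate also reaching that level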
Target sequence (P26447 whole entry, looked up): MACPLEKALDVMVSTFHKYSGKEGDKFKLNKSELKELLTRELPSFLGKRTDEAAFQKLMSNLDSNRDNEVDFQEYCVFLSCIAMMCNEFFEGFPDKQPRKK
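Material: S100A4 monomer (human). Medium: Calcium-containing HEPES buffer, pH 7.2. Probe or stimulus: labelled myosin peptide probe, 5 nM. Compound dosing: one concentration per compound. Timing: polarization read 5 min after assay mix addition, stable 5–60 min. Benchmarks: DMSO as neutral control, TFP as positive control.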
dFosB act: enhances mouse delta FosB homodimer DNA binding | purified delta FosB, TAMRA-CDK5 oligo fluorescence polarization; percent of positive-control signal above neutral wells | activation, % at 25 µM | P13346 | 340,000 compounds, 0.99% hits;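 active = mean activation above about 17%, with every replicate also reaching it, limit read from the data, passing the limit was not always enough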
Target sequence (P13346 whole entry, looked up): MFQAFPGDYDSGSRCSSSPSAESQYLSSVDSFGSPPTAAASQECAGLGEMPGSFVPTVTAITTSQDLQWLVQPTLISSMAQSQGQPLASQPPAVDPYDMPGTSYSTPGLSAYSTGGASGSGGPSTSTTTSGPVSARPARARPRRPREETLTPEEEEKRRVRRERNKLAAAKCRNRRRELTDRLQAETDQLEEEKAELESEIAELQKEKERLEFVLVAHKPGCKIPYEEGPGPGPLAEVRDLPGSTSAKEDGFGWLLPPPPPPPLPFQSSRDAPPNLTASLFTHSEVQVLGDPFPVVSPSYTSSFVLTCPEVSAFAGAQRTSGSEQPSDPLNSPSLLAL
CAL PDZ FP-1: blocks peptide binding to the human CAL PDZ domain. Q9HD26. purified CAL PDZ, TMR-peptide fluorescence polarization, 1 h. inhibition, % at 24.9 µM. 300,000 compounds, 0.92% hits. AID 602252;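 active = mean inhibition of at least 30% with at least half of replicates also reaching 30%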;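 also: 0% = DMSO neutral control and 100% = excess unlabeled competitor peptide PRC23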
C2C12 statin: suppression of simvastatin myotoxicity; C2C12 myotubes + simvastatin, ATP luminescence, 48 h; scaled: DMSO 0, geranylgeraniol control 100; rescue of ATP level, % at 7.49 µM; 330,000 compounds, 0.78% hits;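 active = mean ATP rescue above about 67%, or every replicate alone reaching that limit, limit read from the data, passing the limit was not always enough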;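 also: myotubes were challenged with 10 µM simvastatin during compound exposure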
CAL PDZ FP-2: inhibitors of human CAL PDZ peptide binding | Q9HD26 | purified CAL PDZ, TMR-peptide fluorescence polarization, 1 h | 330,000 compounds, 0.02% hits | inhibition, % at 20 µM;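 active = highest replicate inhibition of at least 40%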;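 also: plate controls were DMSO neutral control wells for no effect and unlabeled competitor peptide control wells for full effect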
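Control set: unlabelled peptide and DMSO controls / Material: purified CerCALP PDZ construct / Timing: 1 h incubation at room temperature before polarization reading / Doses: 20 µM, one dose / Detection: fluorescence polarization (mP)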
* = called active by the depositor; x = no result given. Shown are actives, neighbours in structure and some others; about 2% of the full set was active somewhere.

SMILES	CDK5 inh	S100A4 MyoIIA	dFosB act	CAL PDZ FP-1	C2C12 statin	CAL PDZ FP-2
Cc1ccc(C(=O)N2CCCC(C(=O)c3ccc(Oc4ccccc4)cc3)C2)cn1 (stereo unspecified)	-2	1	-11	-2	4	0
Cc1ccc(C)c(-n2cc(CNCCc3cnccn3)c(-c3ccccc3)n2)c1	1	-17	-7	53*	-7	-1
CCOc1cc(C(=O)O/N=C(\N)c2ccc([N+](=O)[O-])cc2)cc(OCC)c1OCC	0	x	-2	-3	8	-2
CCOc1ccccc1C(=O)NCC(=O)OCc1csc(CC(=O)Nc2ccc(C)cc2)n1	-1	7	-2	65*	5	0
C[C@H]1CN([C@@H](C)CO)C(=O)Cc2cc(NC(=O)CCCCCC(=O)Nc3ccccc3N)ccc2O[C@H]1CN(C)Cc1ccc(-c2ccccc2)cc1	x	-2	x	x	142*	x
CC(NC(=O)c1cccnc1)C(c1cccs1)N1CCOCC1 (stereo unspecified)	-1	-2	-8	-3	3	-2
CC(C)(C)OC(=O)n1cc(C(=O)c2ccccc2O)cn1	3	-3	-1	70*	31	-1
N#Cc1cc2c(nc1SCC(=O)Nc1sc3c(c1C#N)CCC3)CCCC2	1	x	0	-1	-11	0
C[C@@H]1CN([C@@H](C)CO)C(=O)c2cc(-c3ccc(C(=O)N(C)C)cc3)cnc2O[C@@H]1CN(C)C	x	-4	x	x	-2	x
O=C(Nc1ccc(Cl)c(S(=O)(=O)N2CCCC2)c1)c1nn(CCO)c(=O)c2ccccc12	-2	-8	-19	39*	-4	-3
O=C(Nc1cccc(C(=O)N2CCCCC2)c1)C1CC1	1	3	3	81*	4	0
Cc1ccc2c(Cl)c(C(=O)NCC(c3ccco3)N3CCCC3)sc2c1 (stereo unspecified)	1	-5	-17	75*	-16	-2
CCN(CC)C(=O)N1CCC(NC(=O)c2ccc(C(C)(C)C)cc2)CC1	1	x	-1	-3	-7	-2
Cc1ccccc1-c1nnc(SCC(=O)N(CC(C)C)c2c(N)n(CC(C)C)c(=O)[nH]c2=O)n1C	0	12	-8	-3	x	-2
COc1ccc(C#Cc2cnc3c(c2)C(=O)N([C@H](C)CO)C[C@H](C)[C@H](CN(C)C(=O)Nc2cccc(OC)c2)O3)cc1	x	x	x	x	10	x
COc1ccc(NC(=O)c2cc(-c3ccccc3O)n[nH]2)cc1Cl	1	-3	25*	-2	-24	-1
Cc1ccc(N(C(=O)Cn2nnc3ccccc32)C(C(=O)NCc2ccco2)c2ccc(C)o2)cc1 (stereo unspecified)	0	x	0	-6	130*	0
C=CCNC(=S)NCc1ccccc1OC	-1	-6	-6	70*	x	0
C=CCn1c(=O)c2ccc(C(=O)NCc3ccccc3)cc2n(Cc2ccc(Cl)cc2)c1=O	2	0	-2	-4	x	1
OCCC1CN(CC#Cc2ccccc2)CCN1C1CCCC1 (stereo unspecified)	0	-4	-5	91*	-1	-2
O=C(COc1ccc(Cl)cc1)NCCCn1ccnc1	1	x	-5	-11	72*	1
CCCNC(=O)C[C@@H]1CC[C@@H]2[C@@H](COc3ccc(NC(=O)c4cccc(OC)c4)cc3C(=O)N2C)O1	x	5	x	x	-9	x
COc1ccc(OC)c(N(CC(=O)N2CCCCC2)S(=O)(=O)c2ccc(OC)c(OC)c2)c1	0	x	-3	-1	x	-2
COc1ccc(NC(=O)C2CC(=O)N/C(=N/N=C/c3ccco3)S2)cc1 (stereo unspecified)	x	-1	x	x	x	x
CC(C)[C@H](NC(=O)NCCc1ccccc1)C(=O)O	1	x	-3	-2	92*	-1
SMILES	CDK5 inh	S100A4 MyoIIA	dFosB act	CAL PDZ FP-1	C2C12 statin	CAL PDZ FP-2
CCCSC1=N/C(=C\c2ccc3c(c2)OCO3)C(=O)S1	2	x	-5	-1	x	-1
CC(=O)C1=C(C)NC(SCc2cccc([N+](=O)[O-])c2)=C(C#N)C1c1ccco1 (stereo unspecified)	0	x	-10	-2	143*	0
Cc1cc(C)nc(CCNC(=O)CC2C(=O)NCCN2Cc2ccc(F)cc2Cl)n1 (stereo unspecified)	-4	0	-3	60*	-3	0
Cc1noc(C)c1NC(=O)Nc1ccc2c(c1)CC(=O)N([C@H](C)CO)C[C@@H](C)[C@@H](CN(C)S(=O)(=O)c1c(C)noc1C)O2	x	-46	x	x	-16	x
O=C(Nc1ccc2oc(-c3ccncc3)nc2c1)c1ccc([N+](=O)[O-])o1	0	-3	2	-2	145*	-2
C[C@@H]1CN([C@@H](C)CO)C(=O)c2cc(NC(=O)NC3CCCCC3)ccc2O[C@@H](C)CCCCO[C@H]1CN(C)C(=O)c1ccccc1	x	9	x	x	85*	x
CCCc1cc(=O)[nH]c(NCCc2ccccc2)n1	0	-2	-4	x	-17	0
CCC(C)Sc1ccc([C@@H]2[C@@H]3C(=O)N(CC)C(=O)[C@@H]3[C@]3(C(=O)OC)CCCCN23)cc1OC (stereo partly specified)	0	-2	-13	-5	138*	0
COC(=O)c1ccc(CSc2nc3c(cnn3-c3ccc(C)c(C)c3)c(=O)[nH]2)o1	0	x	0	0	132*	-3
O=C(CSc1nc2ccccc2c(=O)n1-c1ccccc1)NCc1ccco1	1	x	-4	3	x	x
CCC(C)c1cc(S(=O)(=O)N2CCOCC2)ccc1OC (stereo unspecified)	0	x	3	-4	82*	-1
O=c1[nH]c2ccccc2cc1CN(CC1CCCO1)S(=O)(=O)c1ccccc1 (stereo unspecified)	0	2	-16	66*	16	0
c1cc2c3c(cccc3c1)NC1(CCCC1)N2	-2	-3	63*	x	3	-1
C[C@@H]1CN([C@H](C)CO)S(=O)(=O)c2ccc(C#C[C@@H](C)O)cc2O[C@H]1CN(C)Cc1ccccn1	x	0	x	x	0	x
COCCNC(=O)CSc1nc2ccccc2c2nc(C)nn12	-5	x	-9	-22	124*	-2
CO[C@@H]1CN(C)C(=O)c2cc(NC(=O)Nc3ccccc3)ccc2OC[C@@H](C)N(C(C)=O)C[C@@H]1C	x	-1	x	x	-7	x
COc1ccc(C(=O)N2CCC(C(=O)NCc3ccccn3)CC2)cc1	2	x	2	3	114*	0
COc1ccc(C2=Nn3c(nnc3-c3ccncc3)SC2)cc1OC	2	x	88*	x	0	-2
Cc1cccc(NC(=O)NNC(=O)c2cc3ccccc3cc2O)c1C	-2	2	11	-1	x	-1
C[C@H](NC(=O)C[C@@H]1CC[C@@H](NC(=O)CN2CCOCC2)[C@@H](CO)O1)c1ccccc1	x	-2	x	x	8	x
Cc1n[nH]c(C)c1S(=O)(=O)N1CCN(c2ccccn2)CC1	-1	x	-1	-22	78*	-1
Oc1ccc(/C=N/Nc2cc(N3CCCC3)nc(N3CCCC3)n2)cc1	-1	x	13	3	-20	0
CN1CCN(c2nc3c(c(=O)n(C)c(=O)n3C)n2Cc2cccc3ccccc23)CC1	2	x	-2	0	116*	-1
CC(OC(=O)c1ccc(NC(=O)CC#N)cc1)C(=O)NCCC1=CCCCC1 (stereo unspecified)	1	-12	5	x	-1	0
CCC(=O)N1CCc2cc(Br)cc(S(=O)(=O)N3CCCCC3CC)c21 (stereo unspecified)	0	-1	-9	74*	-25	-1
